# An excerpt weighted towards active compounds, which were near 2.3% of everything screened.
# TRPC4 block = inhibitors of mouse TRPC4 channel, primary screen, Fluo4 calcium, HEK293 TRPC4beta/mu-opioid cells; DAMGO-evoked Fluo4 calcium flux; hits give low values; Short transient receptor potential channel 4 (Mus musculus), Q9QUQ5; 300,000 tested, 0.39% active; B-score at 10 µM;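 active means B-score over 3 SD under the library average, no early fluorescence shift, positive overall ratio signal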
#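 Material: HEK293 cells with stable TRPC4beta plus mu-opioid receptor expression / Probe or stimulus: DAMGO in two steps, submaximal then maximal / Compound: single concentration per test compound / Technique: kinetic Fluo4 fluorescence imaging of calcium influx / Read-out: per-well B score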
# TRPC4 potent = positive allosteric modulators of TRPC4, primary screen, cell-based, mouse TRPC4beta, HEK293 mu-opioid, Fluo-4 calcium; Short transient receptor potential channel 4 (Mus musculus), Q9QUQ5; DAMGO EC20, Fluo-4 Ca2+ flux; hits give high values; B-score at 10 µM; 310,000 tested, 0.42% active; AID 2227, 2009;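 active means B-score of calcium response area above 5 SD of library B-scores, with initial fluorescence ratio within 5 SD of library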;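 further: B-score of integrated fluorescence ratio over time as area under calcium response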
# TRPC6 activator = mouse TRPC6 channel activators, primary screen, cell-based, HEK293, membrane potential dye; Short transient receptor potential channel 6 (Mus musculus), Q61143; HEK293-TRPC6 membrane potential dye fluorescence; hits give high values; B-score at 10 µM; 310,000 tested, 0.13% active; AID 2550, 2010;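 active means B-score of the integrated fluorescence ratio above library mean plus 3 SD, and starting fluorescence ratio within library mean plus 5 SD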;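 further: higher score means more depolarization so channel activation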
# Target sequence (Q61143 whole entry, looked up): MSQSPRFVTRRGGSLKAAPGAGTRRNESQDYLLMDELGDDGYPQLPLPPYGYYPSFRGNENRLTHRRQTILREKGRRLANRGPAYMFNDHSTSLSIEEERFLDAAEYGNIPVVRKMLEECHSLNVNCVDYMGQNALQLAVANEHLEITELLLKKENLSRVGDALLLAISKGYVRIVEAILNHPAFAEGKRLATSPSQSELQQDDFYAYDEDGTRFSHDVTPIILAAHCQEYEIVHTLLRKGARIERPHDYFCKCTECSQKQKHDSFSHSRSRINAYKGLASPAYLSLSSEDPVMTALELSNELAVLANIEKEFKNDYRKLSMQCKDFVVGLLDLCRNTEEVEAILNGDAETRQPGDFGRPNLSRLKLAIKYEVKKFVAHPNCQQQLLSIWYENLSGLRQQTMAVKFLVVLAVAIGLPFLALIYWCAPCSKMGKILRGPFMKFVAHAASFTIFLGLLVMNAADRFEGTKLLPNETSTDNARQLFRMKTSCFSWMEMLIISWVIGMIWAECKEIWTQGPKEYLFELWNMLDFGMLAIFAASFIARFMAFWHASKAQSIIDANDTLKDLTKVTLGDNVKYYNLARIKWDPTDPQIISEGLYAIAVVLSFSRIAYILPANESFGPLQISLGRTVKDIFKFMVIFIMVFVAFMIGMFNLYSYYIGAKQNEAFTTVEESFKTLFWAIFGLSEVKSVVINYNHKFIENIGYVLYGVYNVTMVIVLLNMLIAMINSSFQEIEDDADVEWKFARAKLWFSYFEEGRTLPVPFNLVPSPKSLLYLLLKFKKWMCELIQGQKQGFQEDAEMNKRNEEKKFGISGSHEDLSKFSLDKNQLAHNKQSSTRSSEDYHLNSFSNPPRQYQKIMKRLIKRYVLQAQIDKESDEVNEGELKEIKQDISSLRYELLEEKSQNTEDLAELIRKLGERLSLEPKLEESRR
# TRPC6 inhibitor = mouse TRPC6 channel inhibitors, primary screen, cell-based, HEK293, membrane potential dye; ACh-evoked depolarization; hits give low values; AID 2553, 2010; B-score at 10 µM; Short transient receptor potential channel 6 (Mus musculus), Q61143; 310,000 tested, 1.1% active;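 active means B-score under library mean minus 3 SD, initial fluorescence not abnormally high, positive integrated signal ratio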;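 further: B-score derived from integrated fluorescence ratio over the kinetic read; more negative B-score means stronger inhibition of depolarization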
# TRPC4 agonist = activators of mouse TRPC4 channel, primary screen, Fluo4 calcium, HEK293 TRPC4beta/mu-opioid cells | Short transient receptor potential channel 4 (Mus musculus), Q9QUQ5 | Fluo4 calcium fluorescence; hits give high values | B-score at 10 µM | 310,000 tested, 0.49% active | AID 2237, 2010;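 active means B-score above 5 SD of library B-scores, and initial fluorescence ratio not above library mean plus 5 SD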;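 further: positive B-score marks a calcium rise read as TRPC4 activation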
#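 Assay system: HEK293 stable line with TRPC4beta plus mu-opioid receptor. Times: dye 45 min RT, read 110 s. Measured by: kinetic Fluo4 calcium fluorescence. Measure: B score of integrated ratio. Controls: assay buffer as low control, maximal DAMGO as high control.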
# * = called active by the depositor; i = inactive.
SMILES,TRPC4 block,TRPC4 potent,TRPC6 activator,TRPC6 inhibitor,TRPC4 agonist
O=C1CN(C(=O)COC(=O)C2CCN(S(=O)(=O)c3ccccc3C(F)(F)F)CC2)c2ccccc2N1,i,11*,i,i,i
COc1ccc(CCNC(=O)C2(C)CCC(=O)N2Cc2ccc(C)cc2)cc1OC (stereo unspecified),i,i,i,i,i
COc1ccccc1N1CCN(C2CCCN(C(=O)CN3CCCCC3=O)C2)CC1 (stereo unspecified),i,i,i,i,i
CN(C)CCNc1c2c(nc3nnnn13)CCCC2,i,i,i,i,44*
CCCOc1ccc(C(=O)NNC(=S)NC(=O)c2cccs2)cc1,i,i,i,i,175*
COC(=O)c1ccccc1NC(=S)NC(=O)COc1ccccc1,i,i,i,i,i
OC(COc1ccc2ccccc2c1)Cn1ccnc1 (stereo unspecified),i,11*,i,i,i
CC(C)CCc1noc(CN2CCN(c3ccc(Cl)cn3)CC2)n1,i,16*,i,i,i
COc1ccccc1CNC(=O)OCc1nccnc1C(=O)Nc1ccc(Br)cn1,i,i,i,i,i
COc1cccc(NCc2ccc([N+](=O)[O-])s2)c1,-6*,i,i,i,i
Cc1c(OCC(=O)N2C[C@H]3C[C@@H](C2)c2cccc(=O)n2C3)ccc2c3c(c(=O)oc12)CCC3,i,i,i,i,i
CCNC(=O)c1ccccc1SCC(=O)Nc1ccc(F)cc1,i,i,i,i,i
COc1cccc(NC(=O)N2CCC(NC(=O)c3ccco3)CC2)c1,i,i,i,i,i
CCOc1ccccc1OCCCCCc1c(C)n[nH]c1C,i,i,i,i,i
CCOP(=O)(c1ccccc1)c1nc(-c2ccccc2C)oc1N1CCCCC1 (stereo unspecified),i,11*,i,i,i
CC(=O)Nc1ccc(N2CCOCC2)c(Cl)c1,i,i,i,i,i
O=C(N/N=C/c1cn(-c2cccs2)nc1-c1ccccc1)c1ccccc1Br,i,14*,i,i,i
CCOC(=O)C1(CCOc2ccccc2)CCN(Cc2cccn2-c2ncccn2)CC1,-9*,i,i,i,i
CCCCC(=O)NC(c1ccccc1)c1ccc2cccnc2c1O (stereo unspecified),i,i,i,i,i
CNCCCOc1ccc2c(c1)CCC2,i,20*,i,i,80*
Cc1ccc(NC(=O)CS(=O)CC(=O)N(C(C)C(=O)NC2CCCCC2)C(C)(C)C)cc1 (stereo unspecified),i,i,i,i,i
CC(C)c1cccc(OCCCCN(C)C)c1,i,17*,i,i,i
CC(=O)c1cccc(OCC(O)CNCCc2ccc(Cl)cc2)c1 (stereo unspecified),i,10*,i,i,i
CCN1C(N(C)CCc2cccs2)=N[C@@H](c2ccccc2)C(C(=O)OC)=C1C,-5*,i,i,i,i
COc1ccc(CNC(=O)CN(C)Cc2ccccc2F)cc1OC,-6*,i,i,i,i
SMILES,TRPC4 block,TRPC4 potent,TRPC6 activator,TRPC6 inhibitor,TRPC4 agonist
COc1ccccc1CN=C1Nc2ccccc2CS1,i,i,i,i,71*
COc1ccccc1NC(=O)C1CC(O)CN1C(=O)Oc1ccccc1 (stereo unspecified),i,i,i,i,i
O=C(CCSc1nc(-c2ccco2)cc(C(F)(F)F)n1)N1CCN(c2ccccn2)CC1,i,i,i,-6.3*,i
CCc1ccc(-c2nc(CN3CCC(C(=O)NCc4ccccc4OC)CC3)c(C)o2)cc1,i,i,i,i,i
CN1CCN(c2ccc(NC(=O)c3sc4ccccc4c3Cl)cc2)CC1,i,i,i,i,i
Cc1ccc(NC(=O)c2ccccc2SCC(=O)N2CCCC2)cc1S(=O)(=O)N(C)C,i,i,i,i,i
O=C1CC(N(C(=O)c2ccco2)c2cccc(Cl)c2)C(=O)N1c1cccc(Cl)c1 (stereo unspecified),i,i,i,i,i
O=C(c1cccc([N+](=O)[O-])c1)N1CCCC(C(=O)N2CCN(c3ccccc3)CC2)C1 (stereo unspecified),i,i,i,i,i
CCOC(=O)c1c(C)nc2c(c1-c1cc(OC)c(OC)c(OC)c1)C(=O)c1ccccc1-2,i,i,i,i,i
Cc1cccc(NC(=S)NC2CC3CCCC(C2)N3CC(C)C)c1 (stereo unspecified),i,i,i,i,i
O=C(COC(=O)c1ccccc1SCC(=O)N1CCCC1)Nc1ccccc1C(F)(F)F,i,i,i,i,i
N#C/C(N=Nc1ccccc1O)=N\Nc1ccccc1O,i,i,i,i,i
Cc1cc(C)c(C)c(OCCCOc2cccc3cccnc23)c1,i,19*,i,i,i
COc1ccc(OC)c(NC(=O)COC(=O)Cc2ccc(Br)cc2)c1,i,i,i,i,i
CCc1ccc(C(=O)NNC(=O)CCN2CCN(Cc3ccccc3)CC2)cc1,i,12*,i,i,i
CCC1(CC)C(=O)N(C)C(=O)NC1=NCc1ccccc1,i,i,i,i,i
Cc1sc2ncnc(N(C)CCc3ccccn3)c2c1C,i,i,i,i,80*
COc1ccc(N2CCN(C(=O)Cc3ccc(OC)c(OC)c3)CC2)cc1,i,i,i,i,i
COc1ccc(-c2nc(CS(=O)CC(=O)NCCCN3CC(C)CC(C)C3)c(C)o2)cc1OC (stereo unspecified),i,i,i,i,104*
Cc1cccc(C(=O)NC(=S)NNC(=O)COc2c(C)cccc2C)c1,i,i,i,i,102*
CCOc1cc(CNCC(C)C)c(Cl)cc1OCC(=O)Nc1ccccc1,i,i,i,i,i
CCOC(=O)C1=C(C)NC(SCc2cc(=O)[nH][nH]2)=C(C#N)C1c1cccs1 (stereo unspecified),i,i,i,i,i
O=S(=O)(c1ccccc1)c1nnn2c1nc(NC1CCN(Cc3ccccc3)CC1)c1cc(Cl)ccc12,-6*,i,i,i,148*

# Screening data as filed in PubChem.
